Drawing on ChEMBL document CHEMBL1125831, “Synthesis and quantitative structure-activity relationship analysis of 2-(aryl or heteroaryl)quinolin-4-amines, a new class of anti-HIV-1 agents” (J Med Chem, 1991), this text covers EC50 and MTC for 38 compounds.

The test system of data set [1] is Human immunodeficiency virus 1. In words: In vitro antiviral activity in Phytohemagglutininin stimulated human PBM cells infected with HIV-1 (strain LAV-1). In kind it is functional, organism-based. To be noted: Human immunodeficiency virus 1, PBMC. In outline: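 […] human PBM cells stimulated with phytohemagglutinin, then infected with HIV-1 strain LAV-1. Antiviral activity reported as median effective concentration (EC50).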

The nature of data set [2]: In vitro toxicity on uninfected Phytohemagglutininin stimulated human PBM cell. Type of data set: cell-based. In outline: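 Human PBM cells stimulated with phytohemagglutinin and left uninfected. Cell toxicity reported as minimum toxic concentration (MTC).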

In data set [1], `c1cncc(-c2cc(N3CCCCC3)c3ccccc3n2)c1` returned an EC50 of 20 µM. The compound also gave an MTC in data set [2] of 100 µM.

`CCN(CCN(C)C)c1cc(-c2cccs2)nc2ccccc12` showed an EC50 in data set [1] of 32.4 µM. The same compound gave an MTC in data set [2] of 100 µM.

In data set [1], `CN1CCN(c2cc(-c3cccs3)nc3ccccc23)CC1` came in with an EC50 of 9.07 µM.

In the case of `CC1CCCN(c2cc(-c3ccccn3)nc3ccccc23)C1` (stereo not given), the EC50 in data set [1] turned out to be 4.86 µM. Besides, the MTC in data set [2] was found to be 100 µM.

In data set [1], `CC1CCN(c2cc(-c3ccccn3)nc3ccccc23)CC1` yielded an EC50 of 4.08 µM. This compound came in with an MTC in data set [2] of 100 µM.

In the case of `CCN(CCN(C)C)c1cc(-c2ccccc2)nc2ccccc12`, the EC50 in data set [1] was 34.8 µM.

With `CC(C)(C)Nc1cc(-c2ccccc2)nc2ccccc12`, the EC50 in data set [1] was 100 µM.

In data set [1], `CN(C)CCNc1cc(-c2ccc(F)cc2)nc2ccccc12` had an EC50 of 13.2 µM. The same compound returned an MTC in data set [2] of 100 µM.

For the compound `CCN(CCN(C)C)c1cc(-c2cccnc2)nc2ccccc12`, the EC50 in data set [1] came to 24.2 µM. In data set [2], this compound came in with an MTC of 100 µM.

The compound `CC(C)Nc1cc(-c2ccccc2)nc2ccccc12` showed an EC50 in data set [1] of 100 µM. Moreover, the MTC in data set [2] was above 100 µM.

In data set [1], `CN(C)CCNc1cc(-c2ccccc2)nc2ccccc12` had an EC50 of 10 µM. The MTC in data set [2] was determined as 100 µM.

In the case of `Nc1cc(-c2ccccc2)nc2ccccc12`, it took 25.7 µM to reach a half-maximal effect in data set [1] (EC50).

Turning to `CN1CCN(c2cc(-c3ccccn3)nc3ccccc23)CC1`, the EC50 in data set [1] turned out to be 5.51 µM.

As to `CC(C)CNc1cc(-c2ccccc2)nc2ccccc12`, in data set [1], the EC50 turned out to be 50.6 µM. The compound further showed an MTC in data set [2] of 100 µM.

`CN(C)CCNc1cc(-c2ccco2)nc2ccccc12`: the concentration giving a half-maximal response (EC50) in data set [1] came out at 0.91 µM. Also, in data set [2], the MTC was above 1 µM.

With `Nc1cc(-c2cccnc2)nc2ccccc12`, a half-maximal effect in data set [1] (EC50) was put at 1 µM. The MTC in data set [2] turned out to be 85.7 µM.

In data set [1], `COc1ccc(-c2cc(NCCN(C)C)c3ccccc3n2)cc1` registered an EC50 of 10.4 µM. This compound also registered an MTC in data set [2] of 10 µM.

Consider `Cc1ccc(-c2cc(NCCN(C)C)c3ccccc3n2)cc1`, for which the EC50 in data set [1] is 4.47 µM. The MTC in data set [2] was 10 µM.

In data set [1], `CN1CCN(c2cc(-c3cccnc3)nc3ccccc23)CC1` registered a half-maximal effective concentration (EC50) of 1 µM. The compound also gave an MTC in data set [2] above 100 µM.

As for `CC1CCCCN1c1cc(-c2ccccc2)nc2ccccc12` (stereo not given), the EC50 in data set [1] was determined as 26.4 µM. The same compound registered an MTC in data set [2] of 100 µM.

`CN(C)CCNc1cc(-c2ccc(Br)cc2)nc2ccccc12` displayed an EC50 in data set [1] of 44.2 µM. In data set [2], this compound displayed an MTC of 100 µM.

Turning to `CN1CCN(c2cc(-c3ccco3)nc3ccccc23)CC1`, the EC50 in data set [1] was 15.8 µM.

In data set [1], `CCN(CCN(C)C)c1cc(-c2ccncc2)nc2ccccc12` displayed an EC50 of 100 µM. The MTC in data set [2] was 100 µM.

In data set [1], `CC1CCCCN1c1cc(-c2ccccn2)nc2ccccc12` (stereo not given) came in with an EC50 of 4.24 µM. In data set [2], this compound registered an MTC of 100 µM.

The compound `CN1CCN(c2cc(-c3ccncc3)nc3ccccc23)CC1` gave an EC50 in data set [1] of 68.2 µM.

For the compound `c1ccc(-c2cc(N3CCOCC3)c3ccccc3n2)nc1`, in data set [1], the response was half-maximal at 18.5 µM (EC50).

In data set [1], `CN(C)CCNc1cc(-c2ccccn2)nc2ccccc12` came in with an EC50 of 1.35 µM. The MTC in data set [2] stood at 100 µM.

As for `c1cncc(-c2cc(N3CCCC3)c3ccccc3n2)c1`, the midpoint of the response in data set [1], the EC50, lay at 33.7 µM. The MTC in data set [2] was 100 µM.

As for `c1ccc(-c2cc(N3CCSCC3)c3ccccc3n2)nc1`, the EC50 in data set [1] was found to be 2.81 µM.

Turning to `CN1CCN(c2cc(-c3ccccc3)nc3ccccc23)CC1`, a half-maximal effect in data set [1] (EC50) was put at 13.2 µM. In data set [2], this compound registered an MTC of 100 µM.

In data set [1], `CC1CCCN(c2cc(-c3ccccc3)nc3ccccc23)C1` (stereo not given) came in with a 50% effective concentration (EC50) of 16.7 µM. For the same compound, the MTC in data set [2] turned out to be 100 µM.

Regarding `CCN(CCN(C)C)c1cc(-c2ccccn2)nc2ccccc12`, a half-maximal response in data set [1] (EC50) required 13.2 µM.

In data set [1], `Nc1cc(-c2cccs2)nc2ccccc12` displayed an EC50 of 34.3 µM. The same compound showed an MTC in data set [2] of 10 µM.

As to `CN(C)CCNc1cc(-c2ccncc2)nc2ccccc12`, the EC50 in data set [1] is 36.9 µM. In data set [2], the MTC is 100 µM.

The compound `CN(C)CCNc1cc(-c2ccc(Cl)cc2)nc2ccccc12` came in with an EC50 in data set [1] of 100 µM.

In turn, `CN(C)CCNc1cc(-c2cccs2)nc2ccccc12` returned an EC50 in data set [1] of 0.57 µM. Moreover, the MTC in data set [2] was 10 µM.

In data set [1], `Nc1cc(-c2ccccn2)nc2ccccc12` registered an EC50 of 8.56 µM. Further, the MTC in data set [2] amounted to 100 µM.

As for `CN(C)CCNc1cc(-c2cccnc2)nc2ccccc12`, in data set [1], the EC50 came to 1.51 µM. In addition, in data set [2], the MTC is above 100 µM.
